Test [1] has as its target T1, Low molecular weight protein-tyrosine phosphatase A (Mycobacterium tuberculosis, UniProt P9WIA1).
T1 sequence (P9WIA1 whole entry): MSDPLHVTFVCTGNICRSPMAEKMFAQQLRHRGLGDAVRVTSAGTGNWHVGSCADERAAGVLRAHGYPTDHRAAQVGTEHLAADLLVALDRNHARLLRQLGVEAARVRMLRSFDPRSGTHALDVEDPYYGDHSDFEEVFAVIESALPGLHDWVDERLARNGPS
As to the kind of experiment: Inhibition of Mycobacterium tuberculosis recombinant protein tyrosine phosphatase A by Lineweaver-Burke plot analysis. In a few lines: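 Recombinant wild-type MPtpA (purified, purity by SDS-PAGE, concentration from A280) held at 1 µM. Phosphatase activity measured at 25 °C in 0.1 M Tris, 0.15 M NaCl, 1 mM EDTA, pH 7.5, with pNPP substrate. p-Nitrophenol release read at 405 nm. Inhibitors added from methanol, final methanol ≤3% v/v. Inhibitor typically 10–50 µM, substrate 100–300 µM. Triplicate assays. Mode of inhibition from double-reciprocal plots. Ki taken from a plot of Km/Vmax versus [I].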

The target of test [2] is T2, Low molecular weight protein-tyrosine phosphatase A (Mycobacterium tuberculosis) (UniProt P9WIA1).
T2 sequence (whole entry): T1 sequence (P9WIA1 whole entry)
As to the kind of experiment: Binding affinity to Mycobacterium tuberculosis recombinant protein tyrosine phosphatase A by circular dichroism spectral analysis. In a few lines:
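Far-UV CD of recombinant MPtpA at 25 °C in Tris buffer, 10 mm quartz cell. Spectra taken over 195–240 nm at 50 nm/min with 4 s response. Buffer blank containing the ligand subtracted. Protein:peptide ratio titrated from 2:1 up to 1:6. Changes followed at the α-helix minima, 208 and 222 nm, and a binding constant was derived from the titration.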
On the technique in general: Circular dichroism is widely used to follow secondary structure.

Test [3] deals with T2, Low molecular weight protein-tyrosine phosphatase A (Mycobacterium tuberculosis). The test can be described thus: Binding affinity to Mycobacterium tuberculosis recombinant protein tyrosine phosphatase A by fluorescence quenching assay. In a few lines: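 Intrinsic tryptophan fluorescence of MPtpA, held at 2 µM, recorded at 20 °C in a 10 mm quartz cuvette. Emission maximum at 340 nm followed during titration with the peptide, up to a 1:10 protein:peptide ratio. Data fitted to Stern–Volmer (F0/F = 1 + Ksv[Q]) and Scatchard plots to give quenching and binding constants.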

As a reminder, the Ki is a measure of affinity in units of concentration, obtained from inhibition or displacement. Consider `C[C@@H]1NC(=O)[C@H](C)NC(=O)[C@@H]([C@@H](Nc2ccccc2)c2ccccc2)CNC1=O`, for which, in test [1], the Ki was 220 µM. The results for the Kb in test [2] and in test [3] were 1.1 ×10⁴ /M and 1 ×10⁴ /M, respectively.

`O=C1CC[C@H](C(=O)O)NC(=O)[C@@H]([C@@H](Nc2ccccc2)c2ccccc2)CN1`: the Ki in test [1] came out at 36.3 µM. For the same molecule, the Kb in test [2] was 8.5 ×10⁴ /M; in test [3], 8.89 ×10⁴ /M.

`C[C@@H]1NC(=O)[C@H](C)NC(=O)[C@H](C)NC(=O)[C@@H]([C@@H](Nc2ccccc2)c2ccccc2)CNC1=O`: the Ki in test [1] was 199 µM. Further, the Kb amounted to 3.3 ×10⁴ /M in test [2] and 3.27 ×10⁴ /M in test [3].

With `O=C1CNC(=O)[C@@H]([C@@H](Nc2ccccc2)c2ccccc2)CN1`, in test [1], the Ki was 140 µM. The Kb in test [2] was determined as 3.6 ×10⁴ /M; in test [3], 3.41 ×10⁴ /M.

With `O=C1CNC(=O)CNC(=O)[C@@H]([C@@H](Nc2ccccc2)c2ccccc2)CN1`, the Ki in test [1] amounted to 85.5 µM. Besides, the values for the Kb in test [2] and in test [3] were 4.7 ×10⁴ /M and 4.87 ×10⁴ /M, respectively.

Turning to `O=C1CNC(=O)[C@H](Cc2ccc(O)cc2)NC(=O)[C@@H]([C@@H](Nc2ccccc2)c2ccccc2)CN1`, in test [1], the Ki stood at 8 µM. Moreover, the Kb was 1.2 ×10⁵ /M in test [2] and 1.5 ×10⁵ /M in test [3].

For the molecule `O=C1CNC(=O)CNC(=O)[C@@H]([C@@H](Nc2ccccc2)c2ccco2)CN1`, the inhibition constant (Ki) in test [1] worked out at 215 µM. The Kb in test [2] amounted to 2.95 ×10⁴ /M; in test [3] it was 2.99 ×10⁴ /M.

The values above are taken from ChEMBL document CHEMBL1287755, “Design, synthesis and inhibition activity of novel cyclic peptides against protein tyrosine phosphatase A from Mycobacterium tuberculosis” (Bioorg Med Chem, 2010).
